Experimental findings from ChEMBL document CHEMBL1126180, “4-substituted 2-alkoxytetrahydrofurans as potent and long-lasting PAF antagonists” (J Med Chem, 1992) are described below.

A short description of experiment [1]: Dose required (i.v.) to reduce the lowering of arterial blood pressure caused by PAF in rats. Conditions: Rattus norvegicus.
The species entered for experiment [2] is Mus musculus. Put plainly: Percent protection of PAF-induced mortality in mice after 24 hr. It is filed as functional. Also on record: concentration or dose not given beside the values. In outline:
(§1)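 Duration study in male Swiss mice (22–26 g). Single 1 mg/kg iv dose of test compound at time 0. C18-PAF 100 µg/kg plus propranolol 1 mg/kg given iv via tail vein at the stated time after dosing, 10–40 mice per time point.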

Experiment [3] is filed under the species Mus musculus. Put plainly: Percent protection of PAF-induced mortality in mice after 3h. It is filed as functional. Also on record: concentration or dose not given beside the values. In outline: as §1
The species entered for experiment [4] is Mus musculus. Put plainly: Percent protection of PAF-induced mortality in mice after 2 hr. In kind it is functional. The arrangement: concentration or dose not given beside the values. Put shortly: as §1
The species entered for experiment [5] is Mus musculus. Description: Percent protection of PAF-induced mortality in mice after 0.5 hr. The arrangement: concentration or dose not given beside the values. It is filed as functional. Put shortly: as §1
For experiment [6], the species on record is Mus musculus. Put plainly: Percent protection of PAF-induced mortality in mice after 17h. The arrangement: concentration or dose not given beside the values. It is filed as functional. In outline: as §1
For experiment [7], the species on record is Mus musculus. Put plainly: Percent protection of PAF-induced mortality in mice after 5 hr. It is filed as functional. The arrangement: concentration or dose not given beside the values. Put shortly: as §1
The species named for experiment [8] is Mus musculus. Description: Percent protection of PAF-induced mortality in mice after 7 hr. Also on record: concentration or dose not given beside the values. In kind it is functional. In outline: as §1
The test system of experiment [9] is Mus musculus. Description: Compound was evaluated for the inhibition of PAF-induced mortality in mice, after intravenous administration of the drug. It is filed as functional. Conditions: read-out: ID50 (the source's name).
The species entered for experiment [10] is Mus musculus. Put plainly: Percent protection of PAF-induced mortality in mice after 7h; NP means no protection. In kind it is functional, organism-based. In outline: (§2)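 Male Swiss mice (22–26 g) given compound as a single 1 mg/kg iv dose at time 0. At the stated time, C18-PAF 100 µg/kg plus propranolol 1 mg/kg injected into a lateral tail vein. […] 10–40 mice per time point.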

The species entered for experiment [11] is Mus musculus. Put plainly: Percent protection of PAF-induced mortality in mice after 5h; NP means no protection. In kind it is functional, organism-based. Put shortly: as §2

The structures appear in SMILES notation. “And” between values parts separate entries of the source, which are not always exact repeats. Equal entries are not always repeated. The source made the active and inactive calls. The calls are words filed in the database; no cut-off is given here.

Turning to `CC[n+]1ccccc1CN(C(C)=O)C(=O)OCC1COC(OCCCCCCOCc2ccc(-c3ccccc3)cc2)C1` (configuration not stated), the ID50 in experiment [1] was 0.012 mg/kg.
For the molecule `CC[n+]1ccccc1CN(C(C)=O)C(=O)OCC1COC(OCCCCCCOCCCCCc2ccccc2)C1.[I-]` (configuration not stated), the Protection in the experiment filed under Mus musculus [2] is reported as 38%; in the experiment listed under Mus musculus [3] it was 100%; in the experiment filed under Mus musculus [4] it was 100%; in the experiment filed under Mus musculus [5], 100%; in the experiment listed under Mus musculus [6], 38%; in the experiment filed under Mus musculus [7], 89%. In the experiment filed under Mus musculus [8], the Protection is 80%. This molecule also had an ID50 in experiment [1] of 0.021 mg/kg. For the same molecule, the ED50 in the experiment with Mus musculus [9] was 0.0083 mg/kg.
In the case of `CCCCCCCCCCOCCCCCCOC1CC(COC(=O)N(Cc2cccc[n+]2CC)C(C)=O)CO1.[I-]` (configuration not stated), the Protection in the experiment listed under Mus musculus [2] worked out at 51%; in the experiment listed under Mus musculus [3] it was 100%; in the experiment listed under Mus musculus [4], 100%; in the experiment filed under Mus musculus [5], 100%; in the experiment filed under Mus musculus [6], 40%; in the experiment listed under Mus musculus [7], 100%. Besides, in the experiment filed under Mus musculus [8], the Protection was 88%. The ID50 in [1] is 0.004 mg/kg. Further, the ED50 with Mus musculus [9] was found to be 0.0064 mg/kg.
For `CCCCCCCCCCCCCCCCOCC1CC(COC(=O)N(Cc2cccc[n+]2CC)C(C)=O)CO1.[Cl-]` (configuration not stated), the Protection is 17% in the experiment listed under Mus musculus [2]; 75% in the experiment filed under Mus musculus [3]; 100% in the experiment listed under Mus musculus [4]; 44% in the experiment listed under Mus musculus [6]; 54% in the experiment listed under Mus musculus [7]; 65% in the experiment listed under Mus musculus [8]. Moreover, the ID50 in [1] was found to be 0.027 mg/kg. Moreover, in the experiment with Mus musculus [9], the ED50 was determined as 0.031 mg/kg.
Take `CCCCCCCCCCCCCCCCCCOCC1CC(COC(=O)N(Cc2cccc[n+]2CC)C(C)=O)CO1.[Cl-]` (configuration not stated): the Protection in the experiment listed under Mus musculus [2] amounted to 33%; in the experiment listed under Mus musculus [3], 100%; in the experiment filed under Mus musculus [6], 44%; in the experiment filed under Mus musculus [7], 100%; in the experiment listed under Mus musculus [8], 100%. The same molecule yielded an ID50 in experiment [1] of 0.011 mg/kg. Further, in the experiment on Mus musculus [9], the ED50 came to 0.026 mg/kg.
Turning to `CC[n+]1ccccc1CN(C(C)=O)C(=O)OCC1COC(OCCCCCCCCCCCCCCCCOC)C1.[I-]` (configuration not stated), the Protection was 66% in the experiment filed under Mus musculus [3], 100% in the experiment filed under Mus musculus [4], 100% in the experiment listed under Mus musculus [5] and 59% in the experiment filed under Mus musculus [7]. This molecule yielded an ID50 in experiment [1] of 0.04 mg/kg. In addition, the Protection result in the experiment filed under Mus musculus [10] is “inactive”. Further, the ED50 in the experiment with Mus musculus [9] was determined as 0.0076 mg/kg.
Take `CCCCCCCCCCCCCCCCCC1CC(COC(=O)N(Cc2cccc[n+]2CC)C(C)=O)CO1.[I-]` (configuration not stated): the Protection entry in the experiment listed under Mus musculus [11] is “inactive”. In addition, the Protection in the experiment filed under Mus musculus [3] turned out to be 16%; in the experiment filed under Mus musculus [4] it was 16%; in the experiment filed under Mus musculus [5], 100%. This molecule also had an ID50 in [1] of 0.05 mg/kg. Moreover, the ED50 in the experiment with Mus musculus [9] was found to be 0.36 mg/kg.
In the case of `CC[n+]1ccccc1CN(C(C)=O)C(=O)OCC1COC(OCCCc2ccccc2)C1` (configuration not stated), the ID50 in experiment [1] came out at 0.12 mg/kg.
In [1], `CCCCCCCCCCCCCCCCCCCCOC1CC(COC(=O)N(Cc2cccc[n+]2CC)C(C)=O)CO1` (configuration not stated) had an ID50 of 0.048 mg/kg.
On the same count and under the same terms, to `CCOC1CC(COC(=O)N(Cc2cccc[n+]2CC)C(C)=O)CO1` (configuration not stated) belongs 2.3 mg/kg.
`CCCCCCCCCCCCCCCCCCOC1C[C@H](COC(=O)N(Cc2cccc[n+]2CC)C(C)=O)CO1.[I-]` (some centres not stated): the Protection amounted to 60% in the experiment listed under Mus musculus [2], 93% in the experiment filed under Mus musculus [6], 100% in the experiment filed under Mus musculus [7] and 100% in the experiment filed under Mus musculus [8]. In addition, the ID50 in [1] was 0.031 mg/kg. Further, in the experiment with Mus musculus [9], the ED50 was 0.012 mg/kg.
`CC[n+]1ccccc1CN(C(C)=O)C(=O)OCC1COC(OCCC(c2ccccc2)c2ccccc2)C1` (configuration not stated) showed an ID50 in [1] of 0.11 mg/kg.
As to `CC[n+]1ccccc1CN(C(C)=O)C(=O)OCC1COC(OCCC(C)C)C1` (configuration not stated), in experiment [1], the ID50 is 0.21 mg/kg.
For the molecule `CCCCCCCCCCCCCCCCCCOC1CC(COC(=O)N(Cc2cccc[n+]2CC)C(C)=O)CO1.[Cl-]` (configuration not stated), the Protection in the experiment filed under Mus musculus [2] is on record as 48%; in the experiment listed under Mus musculus [3] it was 100%; in the experiment filed under Mus musculus [4], 100%; in the experiment listed under Mus musculus [5], 100%; in the experiment filed under Mus musculus [6], 81%; in the experiment filed under Mus musculus [7] it was 100%. This molecule also had a Protection in the experiment filed under Mus musculus [8] of 95%. In experiment [1], the ID50 was 0.026 mg/kg and 0.025 mg/kg. Moreover, in the experiment with Mus musculus [9], the ED50 turned out to be 0.023 mg/kg.
As for `CCCCCCCCCCCCCCCCOC1CC(COC(=O)N(Cc2cccc[n+]2CC)C(C)=O)CO1.[I-]` (configuration not stated), the Protection in the experiment filed under Mus musculus [2] was 44%; in the experiment filed under Mus musculus [3], 88%; in the experiment filed under Mus musculus [4] it was 100%; in the experiment listed under Mus musculus [5], 100%; in the experiment listed under Mus musculus [6], 65%; in the experiment listed under Mus musculus [7] it was 61%. The Protection in the experiment filed under Mus musculus [8] stood at 64%. This molecule came in with an ID50 in experiment [1] of 0.01 mg/kg. Moreover, the ED50 in the experiment on Mus musculus [9] is 0.024 mg/kg.
Take `CCCCCCCCCCCCCCCCCCO[C@@H]1C[C@H](COC(=O)N(Cc2cccc[n+]2CC)C(C)=O)CO1.[I-]`: the results for the Protection in the experiment listed under Mus musculus [2], in the experiment filed under Mus musculus [6] and in the experiment filed under Mus musculus [8] were 38%, 67% and 100%, respectively. This molecule registered an ID50 in experiment [1] of 0.066 mg/kg. Further, the ED50 in the experiment with Mus musculus [9] amounted to 0.03 mg/kg.
With `CC[n+]1ccccc1CN(C(C)=O)C(=O)OCC1COC(OCCCCCCOCCCc2ccccc2)C1.[I-]` (configuration not stated), the Protection entry in the experiment listed under Mus musculus [11] was “inactive”. The Protection came out at 50% in the experiment listed under Mus musculus [3] and 100% in the experiment filed under Mus musculus [4]. The same molecule yielded an ID50 in [1] of 0.06 mg/kg. Also, the ED50 in the experiment on Mus musculus [9] amounted to 0.073 mg/kg.
In the case of `C=CCCCCCCOCCCCCCOC1CC(COC(=O)N(Cc2cccc[n+]2CC)C(C)=O)CO1.[I-]` (configuration not stated), the Protection was found to be 88% in the experiment filed under Mus musculus [3]; 100% in the experiment listed under Mus musculus [4]; 20% in the experiment listed under Mus musculus [6]; 63% in the experiment listed under Mus musculus [7]; 40% in the experiment filed under Mus musculus [8]. This molecule returned an ID50 in experiment [1] of 0.063 mg/kg. In addition, the ED50 with Mus musculus [9] was determined as 0.024 mg/kg.
As for `CCCCCCCCCCCCCCCCCCNC(=O)OCC(COC(=O)N(Cc1cccc[n+]1CC)C(C)=O)OC.[Cl-]` (configuration not stated) [CV-6209], the Protection was found to be 48% in the experiment listed under Mus musculus [2]; 100% in the experiment listed under Mus musculus [3]; 100% in the experiment listed under Mus musculus [4]; 100% in the experiment listed under Mus musculus [5]; 95% in the experiment filed under Mus musculus [6]; 100% in the experiment filed under Mus musculus [7]. For the same molecule, in the experiment filed under Mus musculus [8], the Protection was 100%. Besides, the ID50 in experiment [1] amounted to 0.0078 mg/kg. Besides, the ED50 in the experiment with Mus musculus [9] came to 0.022 mg/kg.
